The source of these data is ChEMBL document CHEMBL2407011, “Novel 2-(2,4-dioxo-1,3-thiazolidin-5-yl)acetamides as antioxidant and/or anti-inflammatory compounds” (Eur J Med Chem, 2013).

For orientation: IC50 means the point on the concentration scale where inhibition reaches its midpoint. The EC50 is the concentration giving half of the maximal effect.

The subject of experiment [1] is THP-1. Nature of the experiment: Antiinflammatory activity against PMA-stimulated human THP1 cells assessed as MCP-1 levels after 48 hrs by ELISA (reference value: 3521.63 +/- 79.78 pg/ml). In kind it is functional.
Experiment [2] has as its system THP-1. Description: Antiinflammatory activity in human THP1 cells assessed as inhibition of PMA-induced IL-1beta secretion preincubated for 1 hr prior PMA-challenge measured after 48 hrs by ELISA. In kind it is functional, cell-based. The essentials:
(§1)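 THP1 cells at 2 x 10^5 cells/mL were pretreated 1 h with 5, 10 and 20 µM compound, then stimulated with 10 ng/mL PMA for 48 h. Supernatant IL-1β or MCP-1 was measured by ELISA at 450 nm (corrected at 570 nm) and quantified from a standard curve. Percent inhibition was taken versus control and IC50 derived, reported as mean ± SD of three independent experiments.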

The test system of experiment [3] is THP-1. Nature of the experiment: Antiinflammatory activity in human THP1 cells assessed as inhibition of PMA-induced MCP-1 secretion preincubated for 1 hr prior PMA-challenge measured after 48 hrs by ELISA. The class given is functional, cell-based. Put shortly:
as §1
Background: An ELISA detects its analyte on a solid surface through an enzyme-linked reagent.

Experiment [4] relates to THP-1. Description: Antiinflammatory activity against PMA-stimulated human THP1 cells assessed as IL-1beta levels after 48 hrs by ELISA (reference value: 172 +/- 0.71 pg/ml). The class given is functional.
A short description of experiment [5]: Antioxidant activity assessed as DPPH scavenging activity after 30 mins by UV-visible spectrophotometry. The class given is functional. Put shortly: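 Methanolic compound solutions (5–180 µg/mL) mixed 1:1 by volume with 0.002% DPPH in methanol, shaken and kept in the dark 30 min. Absorbance read at 517 nm; % scavenging = (Acontrol − Asample)/Acontrol × 100. EC50 is the concentration scavenging 50% of radicals; mean of three experiments.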
On the technique in general: The DPPH test is a chemical assay of radical scavenging.

A short description of experiment [6]: Hemolysis of human erythrocytes after 30 mins by spectrophotometry. In kind it is ADME, cell-based, Erythrocyte. Put shortly:
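Citrated human blood centrifuged (3,000 g, 10 min), erythrocytes washed in PBS pH 7.4 and made up as a 1.25% suspension. Suspension incubated with H2O2 (2.5 mM) and compound (50–300 µg/mL) 30 min at 37 °C, stopped on ice, centrifuged, read at 540 nm. Inhibition = (AH2O2 − Asample)/(AH2O2 − Anormal) × 100.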

The nature of experiment [7]: Antioxidant activity assessed as inhibition of lipid peroxidation activity after 15 mins by MDA assay. In kind it is functional. Put shortly: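 Egg yolk diluted 1:1 in PBS (0.1 M, pH 7.45) served as substrate. Compound (50–300 µg/mL) was added with FeSO4 (25 mM stock) and incubated 15 min at 37 °C. Reaction stopped with 20% TCA plus 0.8% thiobarbituric acid, then heated 15 min at 100 °C. MDA adduct read at 532 nm; % inhibition versus control, EC50 from triplicates.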

The nature of experiment [8]: Antioxidant activity assessed as superoxide radical scavenging activity after 5 mins by spectrophotometry. In kind it is functional. The essentials:
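Superoxide generated by PMS/NADH reducing NBT, in 16 mM Tris-HCl pH 8.0 with […], 50 µM NBT, 10 µM PMS and compound (5–180 µg/mL). After 5 min at room temperature, formazan read at 560 nm; % scavenging versus control, EC50 from triplicates.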

Where [9] appears, read: Homo sapiens, Erythrocyte, 0.5 h, read-out: EC50.

Values after ≈ are worked out from the molar mass of the structure shown.

Consider `CCc1ccc(CCOc2ccc(CC3SC(=O)NC3=O)cc2)nc1` (stereo not given) [PIOGLITAZONE], for which the values for the Activity in the experiment on THP-1 [1] and with THP-1 [4] were 2588.33 pg/mL and 165 pg/mL, respectively. The figures for the IC50 in the experiment with THP-1 [2] and in the experiment on THP-1 [3] were over 50 µM and 18.8 µM, respectively.

Regarding `O=c1cc(-c2ccc(O)c(O)c2)oc2cc(O)cc(O)c12` [LUTEOLIN], the concentration for a half-maximal effect (EC50) came out at 44.18 µg/mL (≈ 154 µM) in experiment [5], 107 µg/mL (≈ 375 µM) in experiment [6] (setting [9]), 149.7 µg/mL (≈ 523 µM) in experiment [7] and 31.01 µg/mL (≈ 108 µM) in experiment [8].

Turning to `CN1C(C(=O)Nc2ccccn2)=C(O)c2ccccc2S1(=O)=O` [PIROXICAM], the 50% inhibitory concentration (IC50) with THP-1 [2] was determined as 21.3 µM.

As to `Cc1ccccc1-c1csc(NC(=O)CC2SC(=O)NC2=O)n1` (stereo not given), the figures for the IC50 in the experiment with THP-1 [2] and in the experiment on THP-1 [3] were 7.66 µM and 18.8 µM, respectively. Also, the EC50 result in experiment [5] was “Not Active”.

Turning to `O=C(CC1SC(=O)NC1=O)Nc1nc(-c2ccccc2Cl)cs1` (stereo not given), the half-maximal inhibitory concentration (IC50) is 18.2 µM in the experiment with THP-1 [2] and 26.5 µM in the experiment on THP-1 [3]. For the same molecule, the EC50 result in experiment [5] was “Not Active”.

On to `COc1ccccc1-c1csc(NC(=O)CC2SC(=O)NC2=O)n1` (stereo not given), for which the figures for the IC50 in the experiment on THP-1 [2] and in the experiment on THP-1 [3] were 7.23 µM and over 50 µM, respectively. Moreover, the EC50 in experiment [5] amounted to 58.68 µg/mL (≈ 161 µM); in experiment [6] (setting [9]), 96.6 µg/mL (≈ 266 µM); in experiment [7], 131.79 µg/mL (≈ 363 µM); in experiment [8], 79.94 µg/mL (≈ 220 µM).

In the case of `CCOc1ccc2nc(NC(=O)CC3SC(=O)NC3=O)sc2c1` (stereo not given), the IC50 in the experiment with THP-1 [2] is over 50 µM; with THP-1 [3] it was 63.1 µM. The concentration giving a half-maximal response (EC50) is 62.9 µg/mL (≈ 179 µM) in experiment [5], “Not Active” in experiment [6] (erythrocyte), “Not Active” in experiment [7] and “Not Active” in experiment [8].

For the molecule `O=C(CC1SC(=O)NC1=O)Nc1nc(-c2ccccc2)cs1` (stereo not given), the IC50 with THP-1 [2] is 9.6 µM; in the experiment on THP-1 [3], 30.4 µM. Also, the EC50 entry in experiment [5] is “Not Active”.

Turning to `O=C(CC1SC(=O)NC1=O)Nc1nc(-c2cccc(Cl)c2)cs1` (stereo not given), the IC50 in the experiment with THP-1 [2] amounted to 23.4 µM; with THP-1 [3], 34.2 µM. The EC50 result in experiment [5] was “Not Active”.

Take `Cc1cccc(-c2csc(NC(=O)CC3SC(=O)NC3=O)n2)c1` (stereo not given): the 50% inhibitory concentration (IC50) in the experiment with THP-1 [2] came to 11.7 µM; with THP-1 [3], 18.9 µM. In addition, the EC50 is 90.16 µg/mL (≈ 260 µM) in experiment [5], “Not Active” in experiment [6] (erythrocyte) and “Not Active” in experiment [8].

In the case of `O=C(CC1SC(=O)NC1=O)Nc1nc(-c2ccc(I)cc2)cs1` (stereo not given), the values for the half-inhibitory concentration (IC50) with THP-1 [2] and with THP-1 [3] were over 50 µM and 31.7 µM, respectively. Besides, the EC50 result in experiment [5] and in experiment [6] (erythrocyte) was “Not Active” in each case.

As to `O=C(CC1SC(=O)NC1=O)Nc1nc(-c2ccc(F)cc2)cs1` (stereo not given), the concentration for half-maximal inhibition (IC50) in the experiment on THP-1 [2] was over 50 µM; in the experiment on THP-1 [3] it was 17.6 µM. Also, the EC50 was 52.69 µg/mL (≈ 150 µM) in experiment [5], “Not Active” in experiment [6] (erythrocyte), “Not Active” in experiment [7] and “Not Active” in experiment [8].

`COc1ccc2nc(NC(=O)CC3SC(=O)NC3=O)sc2c1` (stereo not given): the results for the concentration for half-maximal inhibition (IC50) in the experiment with THP-1 [2] and with THP-1 [3] were 7.03 µM and 39.6 µM, respectively. The half-maximal effective concentration (EC50) in experiment [5] was 51.82 µg/mL (≈ 154 µM); in experiment [6] (erythrocyte) it was “Not Active”; in experiment [7], “Not Active”; in experiment [8], “Not Active”.

Consider `O=C(CC1SC(=O)NC1=O)Nc1nc(-c2ccc(Br)cc2)cs1` (stereo not given), for which the figures for the 50% inhibitory concentration (IC50) in the experiment on THP-1 [2] and in the experiment on THP-1 [3] were 33.1 µM and 49.1 µM, respectively. Besides, the EC50 was 49.71 µg/mL (≈ 121 µM) in experiment [5], “Not Active” in experiment [6] (erythrocyte), “Not Active” in experiment [7] and “Not Active” in experiment [8].

With `O=C(CC1SC(=O)NC1=O)Nc1nc(-c2ccccc2F)cs1` (stereo not given), the IC50 in the experiment with THP-1 [2] is over 50 µM; in the experiment on THP-1 [3], 16.7 µM. Besides, the EC50 is 82.5 µg/mL (≈ 235 µM) in experiment [5], “Not Active” in experiment [6] (erythrocyte), “Not Active” in experiment [7] and “Not Active” in experiment [8].

In the case of `O=C(CC1SC(=O)NC1=O)Nc1nc2ccc([N+](=O)[O-])cc2s1` (stereo not given), the IC50 in the experiment with THP-1 [2] worked out at 6.83 µM; in the experiment with THP-1 [3], 20.3 µM. The EC50 in experiment [5] is 39.76 µg/mL (≈ 113 µM); in experiment [6] (erythrocyte), “Not Active”; in experiment [7], “Not Active”; in experiment [8], “Not Active”.

In the case of `O=C(CC1SC(=O)NC1=O)Nc1nc2ccccc2s1` (stereo not given), the IC50 was over 50 µM in the experiment on THP-1 [2] and 20.8 µM with THP-1 [3]. Also, the EC50 in experiment [5] came out at 52.18 µg/mL (≈ 170 µM); in experiment [6] (setting [9]), 107 µg/mL (≈ 349 µM); in experiment [7] it was 149.7 µg/mL (≈ 487 µM); in experiment [8] it was 101.18 µg/mL (≈ 329 µM).

Consider `O=C1O[C@H]([C@@H](O)CO)C(O)=C1O` [ASCORBIC ACID], for which the EC50 in experiment [5] is 40.28 µg/mL (≈ 229 µM); in experiment [6] (setting [9]) it was 96.6 µg/mL (≈ 549 µM); in experiment [7], 139.97 µg/mL (≈ 795 µM); in experiment [8], 21.01 µg/mL (≈ 119 µM).

On to `O=C(CC1SC(=O)NC1=O)Nc1nc(-c2ccc(Cl)cc2)cs1` (stereo not given), for which the half-maximal inhibitory concentration (IC50) was 16.3 µM with THP-1 [2] and over 50 µM with THP-1 [3]. Besides, in experiment [5], the 50% effective concentration (EC50) result was “Not Active”.
